Test results taken from ChEMBL document CHEMBL3351994, “Synthesis and biological evaluation of novel millepachine derivatives as a new class of tubulin polymerization inhibitors” (J Med Chem, 2014).

Legend:
[1] = Antiproliferative activity against adriamycin resistant human MCF7/ADR cells assessed as inhibition of cell proliferation after 48 hrs by MTT assay; format: functional, cell-based; settings: NCI/ADR-RES
Summary of the method: (§1)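 Cells grown at 37 °C in humidified 5% CO2. K562, C26 and HCT lines in RPMI-1640; other lines in DMEM; both media with 10% FBS, penicillin and streptomycin. 1000 cells/well seeded, incubated overnight, then compound at various doses for 48 h. MTT added for 4 h, formazan dissolved in DMSO, absorbance read at 590 nm. IC50 from dose–response curves, mean ± SEM of at least three independent experiments.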

[2] = system: HepG2; assay: Antitumor activity against human HepG2 cells xenografted in Balb/C mouse assessed as tumor mass changes at 5 mg/kg, iv dosed every 2 days for 11 days; format: functional
Summary of the method: (§2)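 Female Balb/c or athymic nude mice, 5–6 weeks old. 5 × 10^6 cells in HBSS implanted sc in the right flank/armpit. Treatment began at tumor volume 100 mm3, 6 mice per group; vehicle was 2.5% Tween-80 and 2.5% ethanol. Tumor volume (π/6 × L × W²) and body weight measured every 2 days. Inhibition = (1 − treated/control tumor weight) × 100%.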

[3] = system: Mus musculus; assay: Toxicity in human HepG2 cells xenografted Balb/C mouse assessed as body weight changes at 5 mg/kg, iv dosed every 2 days for 11 days; format: organism-based; set-up: dose 5 mg/kg, route intravenous; settings: in vivo
Summary of the method: (§3)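 Xenografts: 5 × 10^6 tumour cells injected sc in right armpit/flank of 5−6-week-old female mice; at 100 mm3 tumour volume, randomized (6 per group) and dosed in vehicle of 2.5% Tween-80 and 2.5% ethanol; body weights and caliper tumour volumes recorded every 2 days, toxicity signs and mortality daily.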

[4] = system: Mus musculus; assay: Toxicity in human HepG2 cells xenografted Balb/C mouse assessed as mortality level at 5 mg/kg, iv dosed every 2 days for 11 days; format: organism-based; set-up: dose 5 mg/kg, route intravenous; settings: in vivo
Summary of the method: (§4)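 Female Balb/C or athymic nude mice, 5−6 weeks old, implanted sc in the right flank/armpit with 5 × 10^6 cells in HBSS. Once tumors reached 100 mm3, mice were randomized (6 per group) and dosed with vehicle (2.5% Tween-80, 2.5% ethanol) or drug. Toxicity signs and mortality observed daily. Body weight and caliper tumor volume measured every 2 days.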

[5] = Solubility in PBS solution by nephelometry; format: physicochemical
Summary of the method: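 Maximum soluble concentration in PBS, determined by nephelometry.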

[6] = system: Rattus norvegicus; assay: Systemic clearance in rat at 15 mg/kg, po; format: ADME, organism-based; set-up: dose 15 mg/kg, route oral; settings: in vivo
[7] = system: Mus musculus; assay: Toxicity in human A2780S cells xenografted Balb/C mouse assessed as body weight changes at 10 mg/kg, iv dosed every 2 days for 8 days; format: organism-based, A2780; set-up: dose 10 mg/kg, route intravenous; settings: in vivo; summary of the method: as §3
[8] = system: Mus musculus; assay: Toxicity in cisplatin-resistant human […] cells xenografted Balb/C mouse assessed as body weight changes at 10 mg/kg, iv dosed every 2 days for 7 days; format: organism-based, A2780cisR; set-up: dose 10 mg/kg, route intravenous; settings: in vivo; summary of the method: as §3
[9] = system: Mus musculus; assay: Toxicity in cisplatin-resistant human […] cells xenografted Balb/C mouse assessed as mortality level at 10 mg/kg, iv dosed every 2 days for 7 days; format: organism-based, A2780cisR; set-up: dose 10 mg/kg, route intravenous; settings: in vivo; summary of the method: as §4
[10] = system: Mus musculus; assay: Toxicity in mouse C26 cells xenografted Balb/C mouse assessed as mortality level at 10 mg/kg, iv dosed every 2 days for 8 days; format: organism-based; set-up: dose 10 mg/kg, route intravenous; settings: in vivo; summary of the method: as §4
[11] = Toxicity in iv dosed BALB/c mouse; format: organism-based; settings: in vivo
Summary of the method: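 Maximum tolerated dose in BALB/c mice (SPF, 18−22 g, 6−8 weeks, half female and half male). Graded doses given intravenously, n = 4 per dose. Survival and adverse effects recorded every other day after dosing. MTD defined as the largest dose given before one death occurs.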

[12] = system: Rattus norvegicus; assay: Volume of distribution at steady state in rat at 15 mg/kg, po; format: ADME, organism-based; set-up: dose 15 mg/kg, route oral; settings: in vivo
[13] = system: Mus musculus; assay: Toxicity in human A2780S cells xenografted Balb/C mouse assessed as mortality level at 10 mg/kg, iv dosed every 2 days for 8 days; format: organism-based, A2780; set-up: dose 10 mg/kg, route intravenous; settings: in vivo; summary of the method: as §4
[14] = system: Mus musculus; assay: Toxicity in mouse C26 cells xenografted Balb/C mouse assessed as body weight changes at 10 mg/kg, iv dosed every 2 days for 8 days; format: organism-based; set-up: dose 10 mg/kg, route intravenous; settings: in vivo; summary of the method: as §3
[15] = Antitumor activity against cisplatin-resistant human […] cells xenografted in Balb/C mouse assessed as tumor mass changes at 10 mg/kg, iv dosed every 2 days for 7 days; format: functional, A2780cisR; summary of the method: as §2
[16] = system: HepG2; assay: Antiproliferative activity against human HepG2 cells assessed as inhibition of cell proliferation after 48 hrs by MTT assay; format: functional, cell-based; settings: hepg2; summary of the method: as §1
[17] = Antitumor activity against mouse C26 cells xenografted in Balb/C mouse assessed as tumor mass changes at 10 mg/kg, iv dosed every 2 days for 8 days; format: functional; summary of the method: as §2
[18] = Volume of distribution at steady state in rat at 3 mg/kg, iv; format: ADME, organism-based; set-up: dose 3 mg/kg, route intravenous; settings: in vivo, read-out: Vdss
[19] = Cmax in rat at 15 mg/kg, po; format: ADME, organism-based; set-up: dose 15 mg/kg, route oral; settings: in vivo
Summary of the method: (§5)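 Rat pharmacokinetics; oral and intravenous dosing, with group sizes of 5, 5 and 4 rats. Parameters derived: systemic clearance, volume of distribution, area under the plasma concentration–time curve, maximum plasma concentration and percent oral bioavailability.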

[20] = system: Rattus norvegicus; assay: AUC in rat at 15 mg/kg, po; format: ADME, organism-based, Plasma; set-up: dose 15 mg/kg, route oral; settings: in vivo; summary of the method: as §5
[21] = system: Rattus norvegicus; assay: AUC in rat at 3 mg/kg, iv; format: ADME, organism-based, Plasma; set-up: dose 3 mg/kg, route intravenous; settings: in vivo; summary of the method: as §5
[22] = Oral bioavailability in rat at 15 mg/kg; format: ADME, organism-based; settings: in vivo
[23] = Antitumor activity against human A2780S cells xenografted in Balb/C mouse assessed as tumor mass changes at 10 mg/kg, iv dosed every 2 days for 8 days; format: functional, A2780; summary of the method: as §2
[24] = Cmax in rat at 3 mg/kg, iv; format: ADME, organism-based; set-up: dose 3 mg/kg, route intravenous; settings: in vivo; summary of the method: as §5
[25] = system: Rattus norvegicus; assay: Systemic clearance in rat at 3 mg/kg, iv; format: ADME, organism-based; set-up: dose 3 mg/kg, route intravenous; settings: in vivo
[26] = system: Mus musculus; assay: Toxicity in human HepG2 cells xenografted Balb/C mouse assessed as mortality level at 25 mg/kg, po dosed every 2 days for 11 days; format: organism-based; set-up: dose 25 mg/kg, route oral; settings: in vivo; summary of the method: as §4
[27] = system: HepG2; assay: Antitumor activity against human HepG2 cells xenografted in Balb/C mouse assessed as tumor mass changes at 25 mg/kg, po dosed every 2 days for 11 days; format: functional; summary of the method: as §2
[28] = system: Mus musculus; assay: Toxicity in human HepG2 cells xenografted Balb/C mouse assessed as body weight changes at 25 mg/kg, po dosed every 2 days for 11 days; format: organism-based; set-up: dose 25 mg/kg, route oral; settings: in vivo; summary of the method: as §3

COc1cccc2c1C(=O)c1c(O)c3c(c(O)c1C2=O)C[C@@](O)(C(=O)CO)C[C@@H]3O[C@H]1C[C@H](N)[C@H](O)[C@H](C)O1.Cl [DOXORUBICIN HYDROCHLORIDE]
IC50 [1]: 5300 nM
Activity [2]: 61%
Activity [3]: 0.5%
Activity [4]: Non-toxic

COc1ccc(/C=C/C(=O)c2ccc(OC)c3c2OC(C)(C)C=C3)cc1N.Cl
solubility kinetic [5]: 64 µg/mL
CL [6]: 123 mL/min/kg
Activity [7]: -2.5%
Activity [8]: 1%
Activity [9]: Non-toxic
Activity [10]: Non-toxic
MTD [11]: 250 mg/kg
Vdss [12]: 47 L/kg
Activity [13]: Non-toxic
Activity [14]: 0.8%
Activity [15]: 51%
IC50 [16]: 9 nM
Activity [17]: 86%
Vd [18]: 31 L/kg
Cmax [19]: 449 ng/mL
AUC [20]: 2260 ng·h/mL
AUC [21]: 973 ng·h/mL
bioavailability [22]: 47%
Activity [23]: 61%
Cmax [24]: 1510 ng/mL
CL [25]: 50 mL/min/kg
Activity [26]: Non-toxic
Activity [27]: 78%
Activity [28]: 7.6%
